Measurements as given in ChEMBL document CHEMBL3808276, “Identification of Adenine and Benzimidazole Nucleosides as Potent Human Concentrative Nucleoside Transporter 2 Inhibitors: Potential Treatment for Hyperuricemia and Gout” (J Med Chem, 2016).
≈ marks a conversion by molar mass, not a printed value. Calls of active or inactive are those of the source. No cut-off for these calls is given here.

How the values were obtained:
[1] = Solubility of compound in JP2 at pH 6.8 after 1 hr at 37 degC; format: physicochemical; settings: JP2, pH 6.8
Outline: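 Solubility measured in JP2, a 1:1 mix of pH 6.8 phosphate buffer and water, after incubation for 1 h at 37 °C.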

[2] = molecular target: T1, Sodium/nucleoside cotransporter 2 (Rattus norvegicus) (UniProt Q62773); assay: Inhibition of rat CNT2 expressed in African green monkey COS7 cells assessed as reduction of [14C]-inosine uptake at 100 uM by liquid scintillation counting analysis; format: cell-based; settings: COS-7
T1 sequence (whole entry): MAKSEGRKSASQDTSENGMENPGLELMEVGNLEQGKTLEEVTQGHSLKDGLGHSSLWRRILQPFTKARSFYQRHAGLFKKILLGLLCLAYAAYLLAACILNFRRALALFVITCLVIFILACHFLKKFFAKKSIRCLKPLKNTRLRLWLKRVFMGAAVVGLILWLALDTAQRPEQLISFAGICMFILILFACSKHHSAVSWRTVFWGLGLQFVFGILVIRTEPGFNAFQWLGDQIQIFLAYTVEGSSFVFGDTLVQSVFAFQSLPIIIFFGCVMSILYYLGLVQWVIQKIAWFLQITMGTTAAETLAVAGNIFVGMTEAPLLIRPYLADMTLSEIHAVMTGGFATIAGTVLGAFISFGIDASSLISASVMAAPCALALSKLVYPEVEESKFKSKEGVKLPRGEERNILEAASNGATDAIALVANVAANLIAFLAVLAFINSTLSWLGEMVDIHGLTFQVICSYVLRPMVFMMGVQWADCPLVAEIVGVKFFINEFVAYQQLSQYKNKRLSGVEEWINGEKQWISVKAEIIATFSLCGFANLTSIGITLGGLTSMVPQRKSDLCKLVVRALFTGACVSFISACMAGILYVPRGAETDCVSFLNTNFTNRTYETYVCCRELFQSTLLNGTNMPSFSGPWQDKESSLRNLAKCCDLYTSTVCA

[3] = molecular target: T2, Sodium/nucleoside cotransporter 2 (Homo sapiens, UniProt O43868); assay: Inhibition of human CNT2 expressed in African green monkey COS7 cells assessed as reduction of [14C]-inosine uptake by liquid scintillation counting analysis; format: cell-based, COS-7
T2 sequence (O43868 whole entry): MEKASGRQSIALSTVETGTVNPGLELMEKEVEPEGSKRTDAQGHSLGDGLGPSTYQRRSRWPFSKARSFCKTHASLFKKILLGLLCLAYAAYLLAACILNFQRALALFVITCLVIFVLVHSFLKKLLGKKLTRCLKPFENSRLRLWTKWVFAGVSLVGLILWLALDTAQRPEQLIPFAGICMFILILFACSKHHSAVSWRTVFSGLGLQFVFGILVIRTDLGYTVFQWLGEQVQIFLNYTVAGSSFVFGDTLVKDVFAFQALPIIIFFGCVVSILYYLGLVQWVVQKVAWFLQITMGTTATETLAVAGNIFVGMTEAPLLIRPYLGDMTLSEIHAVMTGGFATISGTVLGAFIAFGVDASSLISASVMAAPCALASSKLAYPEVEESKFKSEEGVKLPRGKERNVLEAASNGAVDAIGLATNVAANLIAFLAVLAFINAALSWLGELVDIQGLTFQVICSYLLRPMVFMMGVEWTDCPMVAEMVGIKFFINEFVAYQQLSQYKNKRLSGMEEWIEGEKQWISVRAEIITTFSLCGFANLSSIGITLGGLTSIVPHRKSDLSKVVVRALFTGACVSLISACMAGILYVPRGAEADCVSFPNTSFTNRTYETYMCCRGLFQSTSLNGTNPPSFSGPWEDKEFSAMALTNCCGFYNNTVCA
Outline: (§1)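 COS-7 cells transiently transfected with hCNT2 in pCI-neo, assayed after 2 days. Pretreated in Na+-free choline buffer, 37 °C, 2×10 min. Uptake of 10 µM [14C]inosine for 30 min at 37 °C with 10 µM NBMPR, ±Na+, pH 7.4. Na+-dependent uptake set as 100%; lysate counted by scintillation. IC50 by nonlinear regression, ≥3 experiments; top concentration 100 µM.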

[4] = molecular target: T3, Sodium/nucleoside cotransporter 2 (Rattus norvegicus, UniProt Q62773); assay: Inhibition of rat CNT2 expressed in African green monkey COS7 cells assessed as reduction of [14C]-inosine uptake by liquid scintillation counting analysis; format: cell-based, COS-7
T3 sequence (Q62773 whole entry): T1 sequence (whole entry)
Outline: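 rCNT2 transiently expressed in COS-7 cells, used 2 days post-transfection. 10 µM [14C]inosine uptake at 37 °C for 30 min in the presence of 10 µM NBMPR. Uptake run with Na+ or with choline replacing Na+, pH 7.4; the Na+-dependent difference defined 100% transport. Scintillation read-out; IC50 by nonlinear regression, ≥3 independent runs.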

[5] = test system: Rattus norvegicus; assay: Suppression of adenosine/inosine/guanosine mixture-induced elevation of uric acid level in potassium oxonate-treated Sprague-Dawley rat plasma at 50 mg/kg, po measured after 1 hr by phosphotungstic acid method; format: functional
Outline: (§2)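 Male SD rats, 5 weeks old, fasted overnight, given potassium oxonate 100 mg/kg sc. After 1 h, a purine mix (adenosine:inosine:guanosine 1:1:1, 50 mg/kg) was given orally together with the test compound (50, or 0.1–10 mg/kg). Aortic blood taken 1 h later under anesthesia; plasma uric acid measured by phosphotungstic acid method. Mean ± SEM; Student's t or Dunnett's test.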

[6] = Half life in Sprague-Dawley rat at 1 mg/kg, iv by LC/MS analysis; format: ADME, organism-based; settings: in vivo
Outline: (§3)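 Male SD rats, 6 weeks old, fasted 16 h; 1.0 mg/mL/kg tail-vein bolus in dimethylacetamide/5% glucose (1:1 v/v). Jugular blood at 2 min and 0.25–24 h. Plasma deproteinized with acetonitrile plus warfarin internal standard, then LC/MS. Noncompartmental analysis; CLtot, Vdss and t1/2 derived from the iv data.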

[7] = Cmax in Sprague-Dawley rat at 10 mg/kg, po by LC/MS analysis; format: ADME, organism-based; set-up: dose 10 mg/kg, route oral; settings: in vivo
Outline: (§4)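 Male SD rats, 6 weeks old, fasted 16 h; oral dose 10 mg/5 mL/kg as a suspension in 0.5% sodium carboxymethylcellulose. Jugular blood at 0.25, 0.5, 1, 2, 4, 6, 8 and 24 h. Acetonitrile-deproteinized plasma with warfarin internal standard analysed by LC/MS. Parameters from noncompartmental analysis.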

[8] = AUC (0 to infinity) in Sprague-Dawley rat at 10 mg/kg, po by LC/MS analysis; format: ADME, organism-based; set-up: dose 10 mg/kg, route oral, time infinity; settings: in vivo
Outline: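 Fasted (16 h) 6-week-old male SD rats were dosed orally at 10 mg/5 mL/kg as a suspension in 0.5% sodium carboxymethylcellulose. Heparinized jugular blood was sampled at 0.25, 0.5, 1, 2, 4, 6, 8 and 24 h. Plasma was deproteinized with acetonitrile plus warfarin internal standard and quantified by gradient C18 LC against a 1-5000 ng/mL standard curve. AUC was derived noncompartmentally.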

[9] = Volume of distribution at steady state in Sprague-Dawley rat at 1 mg/kg, iv by LC/MS analysis; format: ADME, organism-based; settings: in vivo, read-out: Vdss; outline: as §3
[10] = Clearance in Sprague-Dawley rat at 1 mg/kg, iv by LC/MS analysis; format: ADME, organism-based; settings: in vivo; outline: as §3
[11] = test system: Rattus norvegicus; assay: Suppression of adenosine/inosine/guanosine mixture-induced elevation of uric acid level in potassium oxonate-treated Sprague-Dawley rat plasma at 1 to 10 mg/kg, po measured after 1 hr by phosphotungstic acid method; format: functional, organism-based; outline: as §2
[12] = Tmax in Sprague-Dawley rat at 10 mg/kg, po by LC/MS analysis; format: ADME, organism-based; settings: in vivo; outline: as §4
[13] = Oral bioavailability in Sprague-Dawley rat at 10 mg/kg by LC/MS analysis; format: ADME, organism-based; settings: in vivo
Outline: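 Oral F in fasted male SD rats from noncompartmental AUCs. Oral arm: 10 mg/kg suspended in 0.5% CMC-Na. IV arm: 1.0 mg/kg in dimethylacetamide/5% glucose. F = (AUCpo/AUCiv)×(dose iv/dose po)×100. Plasma measured by LC/MS.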

[14] = AUC (0 to infinity) in Sprague-Dawley rat at 1 mg/kg, iv by LC/MS analysis; format: ADME, organism-based; set-up: dose 1 mg/kg, route intravenous, time infinity; settings: in vivo
Outline: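 Male SD rats (6 weeks old, fasted 16 h) received a tail-vein bolus of 1.0 mg/mL/kg in dimethylacetamide/5% glucose (1:1 v/v). Heparinized jugular blood was drawn at 2 min and 0.25, 1, 2, 4, 6, 8 and 24 h. Plasma was acetonitrile-deproteinized with warfarin internal standard and run by gradient LC on a C18 column, calibrated 1-5000 ng/mL. AUC came from noncompartmental analysis.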

[15] = molecular target: T1, Sodium/nucleoside cotransporter 2 (Rattus norvegicus); assay: Inhibition of rat CNT2 expressed in African green monkey COS7 cells assessed as reduction of [14C]-inosine uptake at 1000 uM by liquid scintillation counting analysis; format: cell-based; settings: COS-7
Outline: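 rCNT2 cDNA in pCI-neo, transiently transfected into COS-7 cells and assayed 2 days later. Cells were pre-incubated twice for 10 min at 37 °C in Na+-free choline buffer, pH 7.4. Uptake of 10 µM [14C]/unlabeled inosine ran 30 min at 37 °C with 10 µM NBMPR. Na+-dependent uptake (Na+ minus choline buffer) was set as 100%, and percent inhibition was taken at 1000 µM.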

[16] = molecular target: T4, Sodium/nucleoside cotransporter 2 (Homo sapiens) (UniProt O43868); assay: Inhibition of human CNT2 expressed in African green monkey COS7 cells assessed as reduction of [14C]-inosine uptake at 100 uM by liquid scintillation counting analysis; format: cell-based; settings: COS-7; outline: as §1
T4 sequence (whole entry): T2 sequence (O43868 whole entry)

Row | Compound | solubility at 1 h [1] [µg/mL] | inhibition [2] | IC50 [3] [µM] | IC50 [4] [µM] | also measured
1 | CCOc1cc(CNc2nc3c(N)ncnc3n2[C@@H]2O[C@H](CO)[C@@H](O)[C@H]2O)ccc1-c1ccccc1 | 121 (≈ 246 µM) | inactive | 2.3 |  | 
2 | NC(=O)COc1cc(CNc2nc3c(N)ncnc3n2[C@@H]2O[C@H](CO)[C@@H](O)[C@H]2O)ccc1-c1ccccc1 |  | < 5% | 5.5 | > 100 | 
3 | Nc1ncnc2c1nc(NCc1ccc(-c3ccccc3)c(OCCCCO)c1)n2[C@@H]1O[C@H](CO)[C@@H](O)[C@H]1O | 190 (≈ 354 µM) |  | 0.94 | 38 | Activity [5]: 42%
4 | Nc1ncnc2c1nc(NCc1ccc(-c3ccccc3)c(OCCCO)c1)n2[C@@H]1O[C@H](CO)[C@@H](O)[C@H]1O |  |  | 1.1 | 45.1 | 
5 | COc1cc(-c2ccccc2)ccc1CNc1nc2c(N)ncnc2n1[C@@H]1O[C@H](CO)[C@@H](O)[C@H]1O | 4 (≈ 8.36 µM) | inactive | 1.1 |  | 
6 | CC(C)Oc1cc(CNc2nc3c(N)ncnc3n2[C@@H]2O[C@H](CO)[C@@H](O)[C@H]2O)ccc1-c1ccccc1 |  | inactive | 10.4 |  | 
7 | Nc1ncnc2c1nc(NCc1ccc(-c3ccncc3)cc1)n2[C@@H]1O[C@H](CO)[C@@H](O)[C@H]1O |  | inactive | 2.7 |  | 
8 | Nc1ncnc2c1nc(NCc1ccc(-c3ccccc3)cc1)n2[C@@H]1O[C@H](CO)[C@@H](O)[C@H]1O | 3 (≈ 6.69 µM) | inactive |  |  | 
9 | CCCOc1cc(CNc2nc3c(N)ncnc3n2[C@@H]2O[C@H](CO)[C@@H](O)[C@H]2O)ccc1-c1ccccc1 |  | inactive | 5.2 |  | 
10 | OCCCCOc1cc(CNc2nc3ccccc3n2[C@@H]2O[C@H](CO)[C@@H](O)[C@H]2O)ccc1-c1ccccc1 | 120 (≈ 231 µM) |  | 0.062 | 1.5 | half-life [6]: 1.7 h; Cmax [7]: 110 nM; AUC(0-inf) [8]: 0.25 µM·h; Vd [9]: 0.117 L/kg; clearance [10]: 6.57 mL/min/kg; Activity [11]: Active; Tmax [12]: 0.83 h; bioavailability [13]: 0.51%; AUC(0-inf) [14]: 5 µM·h
11 | Nc1ncnc2c1nc(NCc1ccc(-c3ccccc3)cc1O)n2[C@@H]1O[C@H](CO)[C@@H](O)[C@H]1O |  | inactive | 1.3 |  | 
12 | COc1cc(CNc2nc3c(N)ncnc3n2[C@@H]2O[C@H](CO)[C@@H](O)[C@H]2O)ccc1-c1ccccc1 | 215 (≈ 449 µM) | inactive | 1.3 |  | 
13 | O=c1[nH]cnc2c1nc(NCc1ccc(-c3ccccc3)c(OCCCCO)c1)n2[C@@H]1O[C@H](CO)[C@@H](O)[C@H]1O |  |  | 20.1 | > 1000 | inhibition [15]: 18%
14 | CCOc1cc(-c2ccccc2)ccc1CNc1nc2c(N)ncnc2n1[C@@H]1O[C@H](CO)[C@@H](O)[C@H]1O | 2 (≈ 4.06 µM) | inactive | 5.4 |  | 
15 | Nc1ncnc2c1nc(NCc1ccc(-c3ccccc3)c(OCCCCCO)c1)n2[C@@H]1O[C@H](CO)[C@@H](O)[C@H]1O |  |  | 1.6 | 60 | 
16 | CC(C)Oc1cc(-c2ccccc2)ccc1CNc1nc2c(N)ncnc2n1[C@@H]1O[C@H](CO)[C@@H](O)[C@H]1O |  | inactive | 9.3 |  | 
17 | CCCOc1cc(-c2ccccc2)ccc1CNc1nc2c(N)ncnc2n1[C@@H]1O[C@H](CO)[C@@H](O)[C@H]1O |  | inactive |  |  | inhibition [16]: inactive
18 | Nc1ncnc2c1nc(NCc1ccc(-c3cccnc3)cc1)n2[C@@H]1O[C@H](CO)[C@@H](O)[C@H]1O |  | 11% | 1 | > 100 | 
19 | Nc1ncnc2c1nc(NCc1ccc(-c3ccccn3)cc1)n2[C@@H]1O[C@H](CO)[C@@H](O)[C@H]1O |  | inactive | 1.5 |  | 
20 | Nc1ncnc2c1nc(NCc1ccc(-c3ccccc3)c(O)c1)n2[C@@H]1O[C@H](CO)[C@@H](O)[C@H]1O |  | inactive | 1.2 |  | 
21 | COC(=O)COc1cc(CNc2nc3c(N)ncnc3n2[C@@H]2O[C@H](CO)[C@@H](O)[C@H]2O)ccc1-c1ccccc1 |  | inactive | 3.3 |  | 
22 | Nc1ncnc2c1nc(NCc1ccc(-c3ccccc3)c(OCCO)c1)n2[C@@H]1O[C@H](CO)[C@@H](O)[C@H]1O |  | 49% | 3.1 | > 100 | 
